# Measurements published in ChEMBL document CHEMBL3784969, “Pharmacokinetics of flutamide in patients with renal insufficiency” (Br J Clin Pharmacol, 1999).
# Tests used:
# [1] = test system: Homo sapiens; test: Final time point in terminal phase in patient (6 patients) with renal insufficiency assessed as hydroxy flutamide at 250 mg, po administered as single dose by gas chromatography; format: ADME, organism-based; details: in vivo
# How it was run: (§1)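 Males grouped by 24 h CLcr normalised to body surface area (>80, 50–80, 30–49, 5–29 ml min−1 1.73 m−2), fasted 10 h pre-dose and 4 h post-dose, given a single oral 250 mg flutamide dose. Plasma sampled 0–96 h; urine collected in blocks to 96 h. Flutamide and hydroxyflutamide measured by GC with electron-capture detection. Renal CL = Ae(0,96 h)/AUC(0,96 h); t1/2 = 0.693/λz.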
# [2] = AUC (0 to 96 hrs) in patient (6 patients) with renal insufficiency at 250 mg, po administered as single dose by gas chromatography; format: ADME, organism-based; design: dose 250 mg, time < 96 hr, route oral; details: human, in vivo
# [3] = Tmax in patient (6 patients) with renal insufficiency at 250 mg, po administered as single dose 4 hrs prior to hemodialysis treatment measured at starting time of dialysis and post dialysis treatment by gas chromatography; format: ADME, organism-based; details: human, in vivo
# How it was run: (§2)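 Group V haemodialysis males (CLcr <5 ml min−1 1.73 m−2). Single oral 250 mg flutamide (two 125 mg capsules) right after HD; after 14-day washout, same dose 4 h before HD lasting 2–4 h. Venous samples to 48 h, arterial/venous during HD, dialysate in hourly blocks. GC with 63Ni electron-capture detection. CL(HD) = dialysate Ae(HD)/arterial AUC(HD); renal CL = Ae(0,48)/AUC(0,48 h).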
# [4] = AUC (0 to 24 hrs) in patient (6 patients) with renal insufficiency at 250 mg, po administered as single dose 4 hrs prior to hemodialysis treatment measured at starting time of dialysis and post dialysis treatment by gas chromatography; format: ADME, organism-based; design: time < 24 hr, dose 250 mg, route oral; details: human, in vivo
# [5] = test system: Homo sapiens; test: Renal clearance in patient (6 patients) with renal insufficiency assessed as hydroxy flutamide at 250 mg, po administered as single dose by gas chromatography; format: ADME, organism-based, Kidney; details: in vivo; how it was run: as §1
# [6] = AUClast in patient (7 patients) with renal insufficiency at 250 mg, po administered as single dose by gas chromatography; format: ADME, organism-based; design: dose 250 mg, time 0 - last, route oral; details: human, in vivo
# [7] = Drug excretion in urine of patient (3 patients) with renal insufficiency assessed as hydroxy flutamide at 250 mg, po administered as single dose by gas chromatography; format: ADME, organism-based; details: human, in vivo; how it was run: as §1
# [8] = test system: Homo sapiens; test: Final time point in terminal phase in patient (6 patients) with renal insufficiency at 250 mg, po administered as single dose 4 hrs prior to hemodialysis treatment measured at starting time of dialysis and post dialysis treatment by gas chromatography; format: ADME, organism-based; details: in vivo; how it was run: as §2
# [9] = test system: Homo sapiens; test: AUC (0 to 24 hrs) in patient (6 patients) with renal insufficiency assessed as hydroxy flutamide at 250 mg, po administered as single dose 4 hrs prior to hemodialysis treatment measured at starting time of dialysis and post dialysis treatment by gas chromatography; format: ADME, organism-based; design: time < 24 hr, dose 250 mg, route oral; details: in vivo
# [10] = Drug excretion in urine of patient (6 patients) with renal insufficiency at 250 mg, po administered as single dose 4 hrs prior to hemodialysis treatment measured at starting time of dialysis and post dialysis treatment by gas chromatography; format: ADME, organism-based; details: human, in vivo; how it was run: as §2
# [11] = Tmax in patient (4 patients) with renal insufficiency at 250 mg, po administered as single dose by gas chromatography; format: ADME, organism-based; details: human, in vivo; how it was run: as §1
# [12] = test system: Homo sapiens; test: Renal clearance in patient (7 patients) with renal insufficiency assessed as hydroxy flutamide at 250 mg, po administered as single dose by gas chromatography; format: ADME, organism-based, Kidney; details: in vivo; how it was run: as §1
# [13] = test system: Homo sapiens; test: Final time point in terminal phase in patient (7 patients) with renal insufficiency assessed as hydroxy flutamide at 250 mg, po administered as single dose by gas chromatography; format: ADME, organism-based; details: in vivo; how it was run: as §1
# [14] = Tmax in patient (3 patients) with renal insufficiency at 250 mg, po administered as single dose by gas chromatography; format: ADME, organism-based; details: human, in vivo; how it was run: as §1
# [15] = test system: Homo sapiens; test: AUC (0 to 96 hrs) in patient (3 patients) with renal insufficiency at 250 mg, po assessed as hydroxy flutamide administered as single dose by gas chromatography; format: ADME, organism-based; design: dose 250 mg, time < 96 hr, route oral; details: in vivo
# [16] = test system: Homo sapiens; test: Tmax in patient (3 patients) with renal insufficiency assessed as hydroxy flutamide at 250 mg, po administered as single dose by gas chromatography; format: ADME, organism-based; details: in vivo; how it was run: as §1
# [17] = Renal clearance in patient (4 patients) with renal insufficiency at 250 mg, po administered as single dose by gas chromatography; format: ADME, organism-based, Kidney; details: human, in vivo; how it was run: as §1
# [18] = test system: Homo sapiens; test: Cmax in patient (7 patients) with renal insufficiency assessed as hydroxy flutamide at 250 mg, po administered as single dose by gas chromatography; format: ADME, organism-based; design: dose 250 mg, route oral; details: in vivo
# [19] = test system: Homo sapiens; test: AUC in patient with renal insufficiency at 250 mg, po administered first dose followed by 14 days wash out period and administered second dose 4 hrs prior to hemodialysis measured during hemodialysis treatment by gas chromatography; format: ADME, organism-based; details: in vivo; how it was run: as §2
# [20] = test system: Homo sapiens; test: Clearance in patient with renal insufficiency at 250 mg, po administered first dose followed by 14 days wash out period and administered second dose 4 hrs prior to hemodialysis measured during hemodialysis treatment by gas chromatography; format: ADME, organism-based; details: in vivo; how it was run: as §2
# [21] = Renal clearance in patient (7 patients) with renal insufficiency at 250 mg, po administered as single dose by gas chromatography; format: ADME, organism-based, Kidney; details: human, in vivo; how it was run: as §1
# [22] = Elimination rate constant in patient with renal insufficiency at 250 mg, po administered first dose followed by 14 days wash out period and administered second dose 4 hrs prior to hemodialysis measured during hemodialysis treatment by gas chromatography; format: ADME, organism-based; details: human, in vivo; how it was run: as §2
# [23] = test system: Homo sapiens; test: Terminal half life in patient (3 patients) with renal insufficiency assessed as hydroxy flutamide at 250 mg, po administered as single dose by gas chromatography; format: ADME, organism-based; details: in vivo; how it was run: as §1
# [24] = AUC (0 to 96 hrs) in patient (4 patients) with renal insufficiency at 250 mg, po administered as single dose by gas chromatography; format: ADME, organism-based; design: time < 96 hr, dose 250 mg, route oral; details: human, in vivo
# [25] = test system: Homo sapiens; test: Tmax in patient (4 patients) with renal insufficiency assessed as hydroxy flutamide at 250 mg, po administered as single dose by gas chromatography; format: ADME, organism-based; details: in vivo; how it was run: as §1
# [26] = AUC (0 to 24 hrs) in patient (7 patients) with renal insufficiency at 250 mg, po administered as single dose by gas chromatography; format: ADME, organism-based; design: dose 250 mg, time < 24 hr, route oral; details: human, in vivo
# [27] = test system: Homo sapiens; test: AUC (0 to 96 hrs) in patient (4 patients) with renal insufficiency at 250 mg, po assessed as hydroxy flutamide administered as single dose by gas chromatography; format: ADME, organism-based; design: dose 250 mg, time < 96 hr, route oral; details: in vivo
# [28] = test system: Homo sapiens; test: Final time point in terminal phase in patient (4 patients) with renal insufficiency assessed as hydroxy flutamide at 250 mg, po administered as single dose by gas chromatography; format: ADME, organism-based; details: in vivo; how it was run: as §1
# [29] = test system: Homo sapiens; test: Cmax in patient (3 patients) with renal insufficiency assessed as hydroxy flutamide at 250 mg, po administered as single dose by gas chromatography; format: ADME, organism-based; design: dose 250 mg, route oral; details: in vivo
# [30] = AUClast in patient (3 patients) with renal insufficiency at 250 mg, po administered as single dose by gas chromatography; format: ADME, organism-based; design: dose 250 mg, time 0 - last, route oral; details: human, in vivo
# [31] = AUC (0 to 96 hrs) in patient (7 patients) with renal insufficiency at 250 mg, po administered as single dose by gas chromatography; format: ADME, organism-based; design: dose 250 mg, time < 96 hr, route oral; details: human, in vivo
# [32] = AUClast in patient (6 patients) with renal insufficiency at 250 mg, po administered as single dose by gas chromatography; format: ADME, organism-based; design: dose 250 mg, time 0 - last, route oral; details: human, in vivo
# [33] = Cmax in patient (7 patients) with renal insufficiency at 250 mg, po administered as single dose by gas chromatography; format: ADME, organism-based; design: dose 250 mg, route oral; details: human, in vivo
# [34] = test system: Homo sapiens; test: Final time point in terminal phase in patient (3 patients) with renal insufficiency at 250 mg, po administered as single dose by gas chromatography; format: ADME, organism-based; details: in vivo; how it was run: as §1
smiles,measurement,setting,value
CC(C)C(=O)Nc1ccc([N+](=O)[O-])c(C(F)(F)F)c1 [FLUTAMIDE],Time,[1],46 h
same,AUC(0-t) at 96 h,[2],96.4 ng·h/mL
same,Tmax,[3],1 h
same,AUC(0-t) at 24 h,[4],217 ng·h/mL
same,CL,[5],0.36 mL/min
same,AUC(0-t),[6],32.5 ng·h/mL
same,Drug excretion,[7],132 µg
same,Time,[8],7 h
same,AUC,[9],5434 ng·h/mL
same,Drug excretion,[10],0 µg
same,Tmax,[11],1 h
same,CL,[12],0.3 mL/min
same,Time,[13],38.6 h
same,Tmax,[14],2 h
same,AUC,[15],6907 ng·h/mL
same,Tmax,[16],3 h
same,CL renal,[17],4 mL/min
same,Cmax,[18],967 ng/mL
same,AUC,[19],907.6 ng·h/mL
same,CL,[20],21.4 mL/min
same,CL renal,[21],22.8 mL/min
same,k el,[22],5.56e-05 s⁻¹
same,beta t1/2,[23],8 h
same,AUC(0-t) at 96 h,[24],107 ng·h/mL
same,Tmax,[25],3 h
same,AUC(0-t) at 24 h,[26],59.8 ng·h/mL
same,AUC,[27],6499 ng·h/mL
same,Time,[28],56 h
same,Cmax,[29],902 ng/mL
same,AUC(0-t),[30],74 ng·h/mL
same,AUC(0-t) at 96 h,[31],59.8 ng·h/mL
same,AUC(0-t),[32],75.8 ng·h/mL
same,Cmax,[33],20.9 ng/mL
same,Time,[34],6 h
